In paper PMC4184708 (Pharmacology Research & Perspectives, 2014):

Assays:
[1] = Pharmacokinetics of vigabatrin after iv or oral administration to rats; assay type: in vivo, male Sprague–Dawley rats
[2] = Pharmacokinetics of acetaminophen; assay type: in vivo, male Sprague–Dawley rats; conditions: rats
[3] = Acetaminophen deconvolution profiles and rate of gastric emptying; assay type: in vivo, male Sprague–Dawley rats; conditions: rats, deconvolution profile, after 30 min
Caco-2 cell monolayers = test: Transepithelial apical to basolateral; assay type: in vitro ADME, human; conditions: Caco-2 monolayers, NaCl-reduced HBSS versus HBSS
In short: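 Caco-2 cells (passages 10–18) were seeded at 8.9·10^4 cells cm−2 on 1.12 cm2 polycarbonate inserts (0.4 μm) and run 20 days post seeding, with TEER monitored. 1.0 mmol/L test compound was applied apically, alone or with amino acid or dipeptide inhibitors (35.0–152.5 mmol/L) in NaCl-reduced HBSS (mannitol to 270–310 mOsmol L−1), or with low fat infant formula 150 mg mL−1 in water. Controls were in HBSS and NaCl-reduced HBSS.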

Caco-2 cells = test: Apical vigabatrin uptake in Caco-2 cells; assay type: in vitro ADME, human
In short: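 Caco-2 cells (passages 10–18) were seeded at 8.9·10^4 cells cm−2 in 24-well plates and used 6 days post seeding. Low fat infant formula: 150 mg mL−1 was incubated 15 min at 37°C, centrifuged 15 min at 18000g and 4°C, and the supernatant was re-spun to remove lipids. Uptake rate is in nmol min−1 cm−2; n = 3–4.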

Absorption rate constant = assay type: in vivo, male Sprague–Dawley rats; conditions: rats
[4] = Paracellular flux: A–B transport of [14C]-mannitol across Caco-2 cell monolayers; assay type: in vitro ADME; conditions: human
[5] = oral coadministration with 120 mg kg^−1 acetaminophen
[6] = rats, vigabatrin 1.0 mg kg^−1 PO, formulation 1, dietary component none
[7] = rats, vigabatrin 1.0 mg kg^−1 PO, formulation 5, with Sar 200 mg kg^−1
[8] = rats, vigabatrin 1.0 mg kg^−1 PO, formulation 6, with BCH 200 mg kg^−1
[9] = rats, vigabatrin 10 mg kg^−1 PO, formulation 7, dietary component none
[10] = rats, vigabatrin 10 mg kg^−1 PO, formulation 10, with Sar 200 mg kg^−1

CNCC(=O)O [Sar, sarcosine]
effect on tmax of vigabatrin ([1]; rats, oral coadministration with 1.0 and 10.0 mg kg^−1 vigabatrin): significant prolonging effect | effect on Cmax of vigabatrin ([1]; rats, oral coadministration with vigabatrin): significantly decreased | effect on Cmax of acetaminophen [2, 5]: did not alter | effect on tmax of acetaminophen [2, 5]: did not alter

CC(=O)Nc1ccc(O)cc1 [acetaminophen]
AUC(0-inf) ([2]; male, Sprague-Dawley, rat, plasma, iv, 120 mg/kg, AUC0–∞, acetaminophen 120 mg kg^−1 iv, formulation 00, dietary component none): 155000 ± 4000 ng·h/mL | k el ([2]; male, Sprague-Dawley, rat, plasma, iv, 120 mg/kg, ke, acetaminophen 120 mg kg^−1 iv, formulation 00, dietary component none): 0.000306 s⁻¹ | Fabs ([2]; acetaminophen 120 mg kg^−1 iv, formulation 00, dietary component none): 100 ± 3% | cumulative fraction of acetaminophen absorbed [3]: about 90%

C=CC(N)CCC(=O)O (stereo not drawn) [vigabatrin]
transport of vigabatrin in the apical to basolateral direction (Caco-2 cell monolayers): unaffected | apical vigabatrin uptake rate (Caco-2 cells; apical pH 6.0, control): 1.01 ± 0.11 nmol min^−1 cm^−2 | apical vigabatrin uptake rate (Caco-2 cells; apical pH 6.0, in the presence of Gly-Gly): 0.48 ± 0.07 nmol min^−1 cm^−2 | apical vigabatrin uptake rate (Caco-2 cells; apical pH 6.0, in the presence of low fat infant formula): 0.53 ± 0.09 nmol min^−1 cm^−2 | apical vigabatrin uptake rate (Caco-2 cells; apical pH 7.4, control): 0.31 ± 0.04 nmol min^−1 cm^−2 | apical vigabatrin uptake rate (Caco-2 cells; apical pH 7.4, in the presence of Gly-Gly): 0.25 ± 0.03 nmol min^−1 cm^−2 | apical vigabatrin uptake rate (Caco-2 cells; apical pH 7.4, in the presence of low fat infant formula): 0.28 ± 0.06 nmol min^−1 cm^−2 | clearance ([1]; male, Sprague-Dawley, rat, plasma, iv, 1 mg/kg): 7.1 mL/min/kg | AUC(0-inf) ([1]; male, Sprague-Dawley, rat, plasma, po, 10 mg/kg, AUC0–∞, rats, vigabatrin 10 mg kg^−1 PO, formulation 7, dietary component none): 17800 ± 808 ng·h/mL | Cmax ([1]; male, Sprague-Dawley, rat, plasma, po, 10 mg/kg, Cmax, rats, vigabatrin 10 mg kg^−1 PO, formulation 7, dietary component none): 13600 ± 953 ng/mL | k el ([1]; male, Sprague-Dawley, rat, plasma, po, 10 mg/kg, ke, rats, vigabatrin 10 mg kg^−1 PO, formulation 7, dietary component none): 0.000194 s⁻¹ | Tmax ([1]; male, Sprague-Dawley, rat, plasma, po, 10 mg/kg, tmax, median [Q1, Q3], rats, vigabatrin 10 mg kg^−1 PO, formulation 7, dietary component none): 19.8 min | time of maximal plasma concentration (Cmax) after oral administration ([1]; rats, oral administration of 1.0 or 10.0 mg kg^−1 vigabatrin): 0.25 to 0.33 h | CL [1, 6]: 9.68 ± 0.5 mL/min/kg | Fabs [1, 6]: 72 ± 4% | CL [1, 7]: 9.53 ± 0.383 mL/min/kg | Fabs [1, 7]: 73 ± 3% | CL [1, 8]: 9.13 ± 0.333 mL/min/kg | Fabs [1, 8]: 76 ± 3% | Fabs ([1]; rats, vigabatrin 1.0 mg kg^−1 iv, formulation 0, dietary component none): 100% | CL [1, 9]: 9.45 ± 0.4 mL/min/kg | Fabs [1, 9]: 74 ± 3% | CL [1, 10]: 10.6 ± 0.533 mL/min/kg | Fabs [1, 10]: 66 ± 3% | ka (Absorption rate constant; vigabatrin 1 mg kg^−1, DC fitted to eq. 9, with Low fat milk): 5.2 ± 0.3 | ka (Absorption rate constant; vigabatrin 1 mg kg^−1, DC fitted to eq. 9, with Milk): 5.3 ± 0.9 | ka (Absorption rate constant; vigabatrin 1 mg kg^−1, DC fitted to eq. 9, with Sar): 2.9 ± 0.2 | ka (Absorption rate constant; vigabatrin 1 mg kg^−1, PC fitted to eq. 10, with Low fat milk): 2.6 ± 0.1 | ka (Absorption rate constant; vigabatrin 1 mg kg^−1, PC fitted to eq. 10, with Milk): 2.8 ± 0.3 | ka (Absorption rate constant; vigabatrin 1 mg kg^−1, PC fitted to eq. 10, with Sar): 1.6 ± 0.1 | ka (Absorption rate constant; vigabatrin 1 mg kg^−1, deconvolution curve (DC) fitted to eq. 9, Control): 7.9 ± 1.9 | ka (Absorption rate constant; vigabatrin 10 mg kg^−1, DC fitted to eq. 9, with Low fat milk): 5.0 ± 0.3 | ka (Absorption rate constant; vigabatrin 10 mg kg^−1, DC fitted to eq. 9, with Milk): 4.1 ± 0.5 | ka (Absorption rate constant; vigabatrin 10 mg kg^−1, DC fitted to eq. 9, with Sar): 3.2 ± 0.2 | ka (Absorption rate constant; vigabatrin 10 mg kg^−1, PC fitted to eq. 10, with Low fat milk): 2.6 ± 0.1 | ka (Absorption rate constant; vigabatrin 10 mg kg^−1, PC fitted to eq. 10, with Milk): 2.6 ± 0.3 | ka (Absorption rate constant; vigabatrin 10 mg kg^−1, PC fitted to eq. 10, with Sar): 1.7 ± 0.1 | ka (Absorption rate constant; vigabatrin 10 mg kg^−1, deconvolution curve (DC) fitted to eq. 9, Control): 8.1 ± 2.3

OC[C@@H](O)[C@@H](O)[C@H](O)[C@H](O)CO [mannitol, D-[1-^14C]-mannitol]
Papp [4]: 0.16 ×10⁻⁶ cm/s

NC1(C(=O)O)CC2CCC1C2 (stereo not drawn) [BCH, 2-amino-2-norbornanecarboxylic acid]
effect on the pharmacokinetic parameters of vigabatrin absorption ([1]; rats, oral administration of 1.0 mg kg^−1 vigabatrin): did not significantly alter
